Converted amounts (≈) assume the structure as drawn.
How the values were obtained:
[1] = system: Respiratory syncytial virus; experiment: Antiviral activity against RSV RSS in Hep2 cells by XTT assay; type: functional, organism-based, HEp-2; details: for IC50: human respiratory syncytial virus, RSS, HEp-2
Method in brief: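 HEp-2 cells infected with RSV RSS strain in the presence of compound, incubated 6 days at 37 °C. Residual viability was read by XTT metabolism to a coloured product, and IC50 was derived.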

[2] = Aqueous solubility at pH 7.0; type: physicochemical
[3] = system: Respiratory syncytial virus; experiment: Antiviral activity against RSV RSS in Hep2 cells by ELISA; type: functional, organism-based, HEp-2; details: for IC50: human respiratory syncytial virus, RSS, HEp-2
Method in brief: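 HEp-2 cells infected with RSV RSS strain and exposed to compound for 3 days at 37 °C. Monoclonal antibodies to RSV F, N and P proteins were detected with an enzyme-linked secondary antibody. Substrate conversion to a coloured product was read by optical density, and IC50 was derived.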

[4] = system: Respiratory syncytial virus; experiment: Antiviral activity against RSV RSS in Hep2 cells by plaque assay; type: functional, organism-based, HEp-2; details: for IC50: human respiratory syncytial virus, RSS, HEp-2
Method in brief: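 HEp-2 monolayers infected with RSV RSS strain and allowed 2 h adsorption. Compound was then added in medium with 0.6% agarose and incubated 5 days at 37 °C. Monolayers were fixed, the overlay removed, and plaques stained with methylene blue.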

[5] = Cytotoxicity against RSV RSS infected Hep2 cells by plaque assay; type: cell-based; details: human, hep-2
[6] = Cytotoxicity against RSV RSS infected Hep2 cells by ELISA; type: cell-based; details: human, hep-2
[7] = Cytotoxicity against RSV RSS infected Hep2 cells by XTT assay; type: cell-based; details: human, hep-2
Method in brief: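 Same XTT format (HEp-2 cells, 6 days at 37 °C, XTT read-out) run in parallel without virus. TD50 is the concentration giving 50% cell death in the absence of virus.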

[8] = in vivo; details: rat, plasma, iv, 5 mg/kg
[9] = system: Serum; experiment: Protein binding in human serum; type: ADME, cell-free
[10] = Apparent permeability coefficient assessed using MDCK cells; type: ADME, cell-based, Canis lupus familiaris; details: dog
[11] = Cmax in rat at 5 mg/kg, iv; type: ADME, organism-based; set-up: dose 5 mg/kg, route intravenous; details: in vivo
Method in brief: (§1)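 Rat, single intravenous dose of 5 mg/kg, n = 3. Parameters were derived from plasma concentrations.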

[12] = Half life in rat at 5 mg/kg, po; details: in vivo
[13] = target: Cytochrome P450 2D6 (Homo sapiens, UniProt P10635); experiment: Inhibition of CYP2D6; type: ADME
Chain of Cytochrome P450 2D6 (P10635 whole entry, canonical isoform): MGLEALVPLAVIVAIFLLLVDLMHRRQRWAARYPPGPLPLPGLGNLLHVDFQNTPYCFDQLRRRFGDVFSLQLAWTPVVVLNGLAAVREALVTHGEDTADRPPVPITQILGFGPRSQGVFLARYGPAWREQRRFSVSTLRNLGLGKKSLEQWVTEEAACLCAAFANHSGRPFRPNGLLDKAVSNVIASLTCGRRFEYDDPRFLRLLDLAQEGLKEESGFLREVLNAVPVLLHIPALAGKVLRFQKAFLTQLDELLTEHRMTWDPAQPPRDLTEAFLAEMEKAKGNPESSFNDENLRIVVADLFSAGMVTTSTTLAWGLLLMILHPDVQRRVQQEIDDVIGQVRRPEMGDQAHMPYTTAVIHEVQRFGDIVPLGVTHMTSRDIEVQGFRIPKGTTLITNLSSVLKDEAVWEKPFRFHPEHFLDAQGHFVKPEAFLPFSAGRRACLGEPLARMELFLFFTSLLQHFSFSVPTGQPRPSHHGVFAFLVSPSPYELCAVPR
Method in brief: (§2)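 CYP inhibition was assessed as an effect on the metabolism of isoform-specific probe substrates for CYP3A4, 1A2, 2D6, 2C9 and 2C19.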

[14] = Oral bioavailability in rat at 5 mg/kg, po in 1% CMC suspension; type: ADME, organism-based; details: in vivo
Method in brief: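 Rat, oral dose of 5 mg/kg given as a suspension in 1% carboxymethylcellulose. Bioavailability was estimated relative to intravenous dosing.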

[15] = in vivo; details: rat, plasma, po, 5 mg/kg
[16] = target: Cytochrome P450 2C9 (Homo sapiens, UniProt P11712); experiment: Inhibition of CYP2C9; type: ADME; method in brief: as §2
Chain of Cytochrome P450 2C9 (P11712 whole entry): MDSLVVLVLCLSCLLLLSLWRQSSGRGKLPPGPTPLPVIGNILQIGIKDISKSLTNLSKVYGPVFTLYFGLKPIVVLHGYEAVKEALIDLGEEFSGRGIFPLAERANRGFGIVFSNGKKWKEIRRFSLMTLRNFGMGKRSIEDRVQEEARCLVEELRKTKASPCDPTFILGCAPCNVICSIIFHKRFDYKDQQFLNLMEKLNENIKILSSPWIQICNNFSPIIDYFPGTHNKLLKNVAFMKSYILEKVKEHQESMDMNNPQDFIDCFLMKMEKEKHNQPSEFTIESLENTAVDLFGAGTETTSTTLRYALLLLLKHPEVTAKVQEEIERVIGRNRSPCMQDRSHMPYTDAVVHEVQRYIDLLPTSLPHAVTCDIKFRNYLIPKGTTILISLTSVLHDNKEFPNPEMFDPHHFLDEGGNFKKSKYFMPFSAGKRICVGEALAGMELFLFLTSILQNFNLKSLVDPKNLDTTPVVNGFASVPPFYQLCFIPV

[17] = Volume of distribution in rat at 5 mg/kg, iv; type: ADME, organism-based; set-up: dose 5 mg/kg, route intravenous; details: in vivo, read-out: Vss; method in brief: as §1
[18] = Cmax in rat at 5 mg/kg, po; type: ADME, organism-based; set-up: dose 5 mg/kg, route oral; details: in vivo
Method in brief: (§3)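 Rat, oral dose of 5 mg/kg in a lipid-based formulation, n = 3. Bioavailability was calculated relative to the 5 mg/kg intravenous dose.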

[19] = target: T1, Cytochrome P450 1A2 (Homo sapiens, UniProt P05177); experiment: Inhibition of CYP1A2; type: ADME; method in brief: as §2
T1 sequence (P05177 whole entry): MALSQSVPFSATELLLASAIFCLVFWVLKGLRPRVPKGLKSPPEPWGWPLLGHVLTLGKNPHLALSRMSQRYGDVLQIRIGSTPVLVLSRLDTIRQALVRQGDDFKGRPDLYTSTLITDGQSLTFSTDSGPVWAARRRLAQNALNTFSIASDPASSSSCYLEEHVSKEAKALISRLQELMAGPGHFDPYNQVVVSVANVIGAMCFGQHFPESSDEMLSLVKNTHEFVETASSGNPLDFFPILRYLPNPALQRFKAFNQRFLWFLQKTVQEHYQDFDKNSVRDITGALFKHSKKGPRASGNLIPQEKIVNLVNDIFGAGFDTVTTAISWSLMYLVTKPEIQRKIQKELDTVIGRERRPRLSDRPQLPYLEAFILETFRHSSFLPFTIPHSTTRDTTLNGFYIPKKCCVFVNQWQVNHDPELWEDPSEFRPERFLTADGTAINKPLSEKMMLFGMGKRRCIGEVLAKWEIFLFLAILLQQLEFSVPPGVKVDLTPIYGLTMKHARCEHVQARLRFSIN

[20] = Fraction unbound ligand in rat serum; type: ADME, cell-free
[21] = target: Cytochrome P450 3A4 (Homo sapiens, UniProt P08684); experiment: Inhibition of CYP3A4; type: ADME; method in brief: as §2
Chain of Cytochrome P450 3A4 (P08684 whole entry): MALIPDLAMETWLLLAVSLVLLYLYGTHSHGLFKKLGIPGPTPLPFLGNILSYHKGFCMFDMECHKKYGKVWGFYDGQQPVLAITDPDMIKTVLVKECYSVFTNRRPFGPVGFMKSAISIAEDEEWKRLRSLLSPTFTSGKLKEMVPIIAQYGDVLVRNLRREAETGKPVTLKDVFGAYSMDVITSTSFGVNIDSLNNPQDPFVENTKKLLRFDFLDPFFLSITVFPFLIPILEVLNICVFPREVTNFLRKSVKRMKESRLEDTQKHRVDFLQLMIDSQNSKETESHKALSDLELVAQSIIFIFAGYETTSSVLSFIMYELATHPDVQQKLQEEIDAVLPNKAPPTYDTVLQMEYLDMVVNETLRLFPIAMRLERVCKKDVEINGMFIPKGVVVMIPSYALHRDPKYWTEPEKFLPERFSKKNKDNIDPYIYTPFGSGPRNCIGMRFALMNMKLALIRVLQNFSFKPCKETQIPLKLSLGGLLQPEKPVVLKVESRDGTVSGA

[22] = Oral bioavailability in rat at 5 mg/kg, po in lipid based formulation; type: ADME, organism-based; details: in vivo; method in brief: as §3
[23] = Half life in rat at 5 mg/kg, iv; details: in vivo
[24] = system: Serum; experiment: Protein binding in dog serum; type: ADME, cell-free, Canis lupus familiaris
[25] = system: Serum; experiment: Protein binding in rat serum; type: ADME, cell-free
[26] = Fraction unbound ligand in human serum; type: ADME, cell-free
[27] = target: Cytochrome P450 2C19 (Homo sapiens, UniProt P33261); experiment: Inhibition of CYP2C19; type: ADME; method in brief: as §2
Chain of Cytochrome P450 2C19 (P33261 whole entry): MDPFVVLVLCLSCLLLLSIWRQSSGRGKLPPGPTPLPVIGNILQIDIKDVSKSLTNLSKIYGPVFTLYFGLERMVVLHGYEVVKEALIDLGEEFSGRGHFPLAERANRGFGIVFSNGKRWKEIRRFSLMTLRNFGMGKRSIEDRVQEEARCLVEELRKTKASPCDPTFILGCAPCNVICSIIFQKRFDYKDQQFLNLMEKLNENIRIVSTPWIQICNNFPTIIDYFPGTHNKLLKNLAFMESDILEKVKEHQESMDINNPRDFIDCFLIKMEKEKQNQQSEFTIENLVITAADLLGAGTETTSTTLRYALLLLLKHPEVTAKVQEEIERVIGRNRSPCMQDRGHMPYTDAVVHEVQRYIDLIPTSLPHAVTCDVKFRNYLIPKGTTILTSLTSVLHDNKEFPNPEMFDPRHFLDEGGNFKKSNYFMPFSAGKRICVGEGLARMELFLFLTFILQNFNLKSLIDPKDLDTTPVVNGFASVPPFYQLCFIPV

[28] = Fraction unbound ligand in dog serum; type: ADME, cell-free, Canis lupus familiaris

In the case of `O=C(CN1C(=O)[C@@H](NC(=O)Nc2ccccc2F)N=C(c2ccccc2)c2ccccc21)Nc1ccncc1`, the TD50 [1] is reported as >50 µM and the IC50 [1] is reported as 14200 nM.
In the case of `O=C(N[C@H]1N=C(c2ccccc2)c2ccccc2NC1=O)c1ccc(N2CCOCC2)cc1Cl`, the solubility [2] is reported as 0.9 µg/mL (≈ 1.89 µM), the TD50 [3] is reported as >50 µM and the IC50 [3] is reported as 1500 nM. For the same compound, the TD50 [4] was >50 µM, the IC50 [4] was 800 nM and the TD50 [1] was >50 µM. The IC50 [1] was 1400 nM.
For `COc1cc([N+](=O)[O-])ccc1C(=O)N[C@@H]1N=C(c2ccccc2)c2ccccc2NC1=O`, the TD50 [1] was >50 µM and the IC50 [1] was 21200 nM.
With `O=C(N[C@H]1N=C(c2ccccc2)c2ccccc2NC1=O)c1cccnc1N1CCOCC1` the TD50 [1] was >50 µM and the IC50 [1] was 2900 nM.
In the case of `O=C(NC1N=C(c2ccccc2)c2ccccc2NC1=O)C1CCCCC1` (stereo not given), the TD50 [1] is reported as >50 µM and the IC50 [1] is reported as 12600 nM.
In the case of `CCNC(=O)CN1C(=O)[C@@H](NC(=O)Nc2ccccc2F)N=C(c2ccccc2)c2ccccc21`, the TD50 [1] is reported as >50 µM and the IC50 [1] is reported as > 50000 nM.
With `O=C(N[C@H]1N=C(c2ccccc2)c2ccccc2NC1=O)c1ccc(F)cc1N1CCCCC1` the TD50 [1] was >50 µM and the IC50 [1] was 7500 nM.
With `COc1cc([N+](=O)[O-])ccc1C(=O)NC1N=C(c2ccccc2)c2ccccc2NC1=O` (stereo not given) the TD50 [1] was >50 µM and the IC50 [1] was 2000 nM.
In the case of `COc1cc([N+](=O)[O-])ccc1C(=O)N[C@H]1N=C(c2ccccc2)c2ccccc2NC1=O`, the TD50 [3] is reported as >50 µM, the IC50 [3] is reported as 1000 nM and the TD50 [4] is reported as >50 µM. The IC50 [4] was 500 nM, the TD50 [1] was >50 µM and the IC50 [1] was 900 nM.
For `O=C(Nc1ccccc1F)NC1N=C(c2ccccc2)c2ccccc2NC1=O` (stereo not given), the Activity [5] was “Non-toxic”, the TD50 [1] was >50 µM and the IC50 [1] was 27800 nM. For the same compound, the Activity [6] was “Non-toxic” and the Activity [7] was “Non-toxic”.
For `O=C(N[C@H]1N=C(c2ccccc2)c2ccccc2NC1=O)c1cc(Cl)ccc1N1CCS(=O)(=O)CC1`, the TD50 [1] was >50 µM and the IC50 [1] was 2200 nM.
In the case of `O=C(N[C@@H]1N=C(c2ccccc2)c2ccccc2NC1=O)C1CCCCC1`, the TD50 [1] is reported as >50 µM and the IC50 [1] is reported as > 50000 nM.
For `O=C(Nc1ccccc1F)N[C@H]1N=C(c2ccccc2)c2ccccc2N(CC(=O)N2CCOCC2)C1=O`, the TD50 [1] was >50 µM and the IC50 [1] was > 50000 nM.
For `O=C(Nc1ccccc1F)N[C@H]1N=C(c2ccccc2)c2ccccc2NC1=O` [RSV-604], the AUC(0-inf) [8] was 11700 ng·h/mL, the Activity [5] was “Non-toxic” and the Activity [9] was 95%. The Papp [10] was 13 ×10⁻⁶ cm/s, the Cmax [11] was 3300 ng/mL and the solubility [2] was 4.1 µg/mL (≈ 10.6 µM). For the same compound, the half-life [12] was 2.6 h, the TD50 [3] was >50 µM and the IC50 [3] was 1400 nM. For the same compound, the Activity [13] was “Not Active”, the TD50 [4] was >50 µM and the IC50 [4] was 700 nM. The bioavailability [14] was < 40%, the TD50 [1] was >50 µM and the IC50 [1] was 900 nM. For the same compound, the AUC(0-inf) [15] was 10900 ng·h/mL, the Activity [6] was “Non-toxic” and the Activity [16] was “Not Active”. For the same compound, the Vd [17] was 2.2 L/kg, the Cmax [18] was 910 ng/mL and the Activity [19] was “Not Active”. For the same compound, the fraction unbound [20] was 0.05, the Activity [21] was “Not Active” and the Activity [7] was “Non-toxic”. For the same compound, the bioavailability [22] was > 90%, the half-life [23] was 3.8 h and the Activity [24] was 95%. For the same compound, the Activity [25] was 95%, the fraction unbound [26] was 0.05 and the Activity [27] was “Not Active”. The fraction unbound [28] was 0.05.
With `COc1cc(S(C)(=O)=O)ccc1C(=O)N[C@H]1N=C(c2ccccc2)c2ccccc2NC1=O` the solubility [2] was 22 µg/mL (≈ 47.5 µM), the TD50 [3] was >50 µM and the IC50 [3] was 600 nM. The TD50 [4] was >50 µM, the IC50 [4] was 500 nM and the TD50 [1] was >50 µM. It also gave an IC50 [1] of 500 nM.
In the case of `O=C(N[C@H]1N=C(c2ccccc2)c2ccccc2NC1=O)c1cc(F)ccc1N1CCS(=O)(=O)CC1`, the TD50 [1] is reported as >50 µM and the IC50 [1] is reported as 700 nM.
For `O=C(N[C@H]1N=C(c2ccccc2)c2ccccc2NC1=O)C1CCCCC1`, the TD50 [1] was >50 µM and the IC50 [1] was 3300 nM.
With `O=C(Nc1ccccc1F)N[C@@H]1N=C(c2ccccc2)c2ccccc2NC1=O` the Activity [5] was “Non-toxic”, the TD50 [1] was >50 µM and the IC50 [1] was 27800 nM. For the same compound, the Activity [6] was “Non-toxic” and the Activity [7] was “Non-toxic”.

— ChEMBL document CHEMBL1142977, “1,4-benzodiazepines as inhibitors of respiratory syncytial virus. The identification of a clinical candidate” (J Med Chem, 2007)
